According to ChEMBL document CHEMBL2203171, “The use of small molecule probes to study spatially separated stimulus-induced signaling pathways” (Bioorg Med Chem Lett, 2012):
Activity calls are given as the source filed them. The rule behind the calls is not given here.

target: T1, Toll-like receptor 9 (Mus musculus) (UniProt Q9EQU3); test: Inhibition of MyD88 recruitment to TLR9 in C57BL/6 mouse BMDM cells assessed as inhibition of CpG-induced IkappaBalpha degradation up to 90 mins by Western blot analysis; type: cell-based
T1 sequence (whole entry): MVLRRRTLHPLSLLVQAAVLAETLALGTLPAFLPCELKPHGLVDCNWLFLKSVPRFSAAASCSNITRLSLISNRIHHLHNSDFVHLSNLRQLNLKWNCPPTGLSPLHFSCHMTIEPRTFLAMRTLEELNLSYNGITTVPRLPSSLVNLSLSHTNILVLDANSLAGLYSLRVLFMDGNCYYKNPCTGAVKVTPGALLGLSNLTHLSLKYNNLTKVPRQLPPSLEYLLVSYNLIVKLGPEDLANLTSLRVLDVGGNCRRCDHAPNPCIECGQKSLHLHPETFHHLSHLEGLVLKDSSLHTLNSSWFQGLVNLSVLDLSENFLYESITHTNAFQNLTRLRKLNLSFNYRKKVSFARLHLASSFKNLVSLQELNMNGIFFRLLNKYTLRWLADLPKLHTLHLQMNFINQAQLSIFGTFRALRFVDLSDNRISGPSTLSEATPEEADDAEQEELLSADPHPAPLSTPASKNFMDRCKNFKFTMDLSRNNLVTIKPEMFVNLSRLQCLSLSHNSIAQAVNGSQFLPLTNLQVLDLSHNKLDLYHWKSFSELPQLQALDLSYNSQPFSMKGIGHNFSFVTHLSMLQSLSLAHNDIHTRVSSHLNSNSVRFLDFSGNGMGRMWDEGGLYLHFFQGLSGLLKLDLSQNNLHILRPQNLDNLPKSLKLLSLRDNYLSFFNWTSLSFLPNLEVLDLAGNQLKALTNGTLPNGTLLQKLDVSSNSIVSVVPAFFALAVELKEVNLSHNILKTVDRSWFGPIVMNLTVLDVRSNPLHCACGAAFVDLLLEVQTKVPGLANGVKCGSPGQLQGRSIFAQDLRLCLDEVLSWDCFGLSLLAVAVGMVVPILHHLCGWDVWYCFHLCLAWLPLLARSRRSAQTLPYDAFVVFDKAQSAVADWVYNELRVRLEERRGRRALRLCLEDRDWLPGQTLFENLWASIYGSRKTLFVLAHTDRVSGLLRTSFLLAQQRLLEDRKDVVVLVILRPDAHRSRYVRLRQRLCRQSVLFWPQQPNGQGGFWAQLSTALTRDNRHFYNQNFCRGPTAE
Outline: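 Bone marrow macrophages from C57BL/6 mice, grown in 70% growth medium (DMEM, 10% FBS) plus 30% L929-conditioned medium and given fresh medium 12-14 h before stimulation. Stimuli: IL-1 40 ng/ml, HKSA ~10^8 cfu/ml, pI:pC 50 μg/ml or CpG 10 μg/ml, ± compound at 10 μM (final) added from a 200x DMSO stock. IκBα and p38 profiled by immunoblot. Three independent experiments, quantitated and normalized.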

inhibition	SMILES
Active	O=C(CCCCCN1C(=O)CCC1=O)Oc1ccc2cc(C(C(=O)NCc3ccccc3)N(C(=O)Cc3ccc4c(c3)OCO4)C3CC3)ccc2c1 (centres undefined)
Active	O=C(CCCCCN1C(=O)C=CC1=O)Oc1ccc2cc(C(C(=O)NCc3ccccc3)N(C(=O)Cc3ccc4c(c3)OCO4)C3CC3)ccc2c1 (centres undefined)
Active	O=C(CCCCCCCC(=O)ON1C(=O)CCC1=O)Oc1ccc2cc(C(C(=O)NCc3ccccc3)N(C(=O)Cc3ccc4c(c3)OCO4)C3CC3)ccc2c1 (centres undefined)

target: T2, Inhibitor of nuclear factor kappa-B kinase subunit beta (Mus musculus) (UniProt O88351); test: Inhibition of IKKbeta in C57BL/6 mouse BMDM cells assessed as inhibition of TNFalpha-induced phosphorylation at 25 uM after 5 mins by Western blot analysis; type: cell-based
T2 sequence (whole entry): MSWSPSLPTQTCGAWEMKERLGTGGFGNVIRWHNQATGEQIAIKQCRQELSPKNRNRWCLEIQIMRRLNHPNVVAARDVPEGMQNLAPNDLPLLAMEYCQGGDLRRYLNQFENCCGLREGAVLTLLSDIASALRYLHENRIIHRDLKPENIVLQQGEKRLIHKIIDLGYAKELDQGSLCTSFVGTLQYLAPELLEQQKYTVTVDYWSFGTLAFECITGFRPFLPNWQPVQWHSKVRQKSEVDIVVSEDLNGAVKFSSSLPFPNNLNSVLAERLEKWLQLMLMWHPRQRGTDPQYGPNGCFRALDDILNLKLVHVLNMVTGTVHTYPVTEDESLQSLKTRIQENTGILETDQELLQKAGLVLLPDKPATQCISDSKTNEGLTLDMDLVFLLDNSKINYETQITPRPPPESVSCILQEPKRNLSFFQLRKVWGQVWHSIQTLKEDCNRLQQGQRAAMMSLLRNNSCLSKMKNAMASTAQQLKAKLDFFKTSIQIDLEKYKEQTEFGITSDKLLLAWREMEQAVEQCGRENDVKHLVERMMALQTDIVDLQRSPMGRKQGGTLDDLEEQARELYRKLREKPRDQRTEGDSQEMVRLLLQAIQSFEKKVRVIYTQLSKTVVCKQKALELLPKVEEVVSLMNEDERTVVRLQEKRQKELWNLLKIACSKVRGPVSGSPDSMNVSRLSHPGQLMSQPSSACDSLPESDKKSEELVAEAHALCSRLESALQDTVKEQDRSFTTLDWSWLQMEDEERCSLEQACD
Outline: (§1)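 C57BL/6 marrow-derived macrophages were cultured in 70% growth medium/30% L929-conditioned medium and refreshed 12-14 h before stimulation. Stimuli were TNF 40 ng/ml or LPS 100 ng/ml, ± compound at 25 μM from a 200x DMSO stock. Western blots tracked IKK, p38, IκBα and phospho-RelA. Results from three independent experiments were quantitated and normalized.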

inhibition	SMILES
inactive	O=C(CCCCCN1C(=O)CCC1=O)Oc1ccc2cc(C(C(=O)NCc3ccccc3)N(C(=O)Cc3ccc4c(c3)OCO4)C3CC3)ccc2c1 (centres undefined)
inactive	O=C(CCCCCN1C(=O)C=CC1=O)Oc1ccc2cc(C(C(=O)NCc3ccccc3)N(C(=O)Cc3ccc4c(c3)OCO4)C3CC3)ccc2c1 (centres undefined)
inactive	O=C(CCCCCCCC(=O)ON1C(=O)CCC1=O)Oc1ccc2cc(C(C(=O)NCc3ccccc3)N(C(=O)Cc3ccc4c(c3)OCO4)C3CC3)ccc2c1 (centres undefined)

target: T2, Inhibitor of nuclear factor kappa-B kinase subunit beta (Mus musculus); test: Inhibition of IKKbeta in C57BL/6 mouse BMDM cells assessed as inhibition of TNFalpha-induced IkappaBalpha phosphorylation at 25 uM after 5 mins by Western blot analysis; type: cell-based; outline: as §1

inhibition	SMILES
inactive	O=C(CCCCCN1C(=O)CCC1=O)Oc1ccc2cc(C(C(=O)NCc3ccccc3)N(C(=O)Cc3ccc4c(c3)OCO4)C3CC3)ccc2c1 (centres undefined)
inactive	O=C(CCCCCN1C(=O)C=CC1=O)Oc1ccc2cc(C(C(=O)NCc3ccccc3)N(C(=O)Cc3ccc4c(c3)OCO4)C3CC3)ccc2c1 (centres undefined)
inactive	O=C(CCCCCCCC(=O)ON1C(=O)CCC1=O)Oc1ccc2cc(C(C(=O)NCc3ccccc3)N(C(=O)Cc3ccc4c(c3)OCO4)C3CC3)ccc2c1 (centres undefined)
